Test results: ChEMBL document CHEMBL4725355, “Design, Synthesis, and Preclinical Evaluation of 3-Methyl-6-(5-thiophenyl)-1,3-dihydro-imidazo[4,5-b]pyridin-2-ones as Selective GluN2B Negative Allosteric Modulators for the Treatment of Mood Disorders” (J Med Chem, 2020)

Assays:
[1] = Solubility of compound in phosphate buffer at pH 7 measured after 3 days; format: physicochemical; conditions: time 3 day
How it was run: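 Solubility in aqueous buffer at pH 2 and pH 7, and in simulated gastric and intestinal fluids.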

[2] = Drug level in Sprague-Dawley rat brain hippocampus at 0.03 mg/kg, iv after 60 min by LC-MS/MS analysis; format: ADME, organism-based; conditions: read-out: Drug uptake
How it was run: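 Single i.v. dose of 0.03 mg/kg in 50% (w/v) PEG/water, pH 7.4; rats n=3 per group, killed at 5, 10, 30, 60 and 120 min. Cerebellum, cortex, striatum and hippocampus dissected, weighed and homogenized; drug quantified by LC-MS/MS and normalized to tissue weight. P<0.05 taken as significant versus cerebellum.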

Rattus norvegicus = assay: Ex vivo receptor occupancy at GluN2B in po dosed Sprague-Dawley rat assessed as total plasma concentration causing 70% 3-[3H] 1-(azetidin-1-yl)-2-[6-(4-fluoro-3-methyl-phenyl)pyrrolo[3,2-b]pyridin-1-yl]-ethanone labelling measured after 60 mins by autoradiography; format: functional, organism-based
How it was run: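 Oral dosing in rat at 8 dose levels, vehicle 20% HP-β-CD, 3 animals per group. Hippocampal GluN2B occupancy was measured ex vivo by autoradiography at 60 min post dose with the [3H] pyrrolopyridine tracer on brain slices. Labelling was expressed as percent of naïve control rats. EC70 was taken as the total (bound + unbound) plasma concentration giving 70% occupancy, with a 95% confidence interval.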

[3] = Displacement of 3-[3H] 1-(azetidin-1-yl)-2-[6-(4-fluoro-3-methyl-phenyl)pyrrolo[3,2-b]pyridin-1-yl]ethanone from GluN1a/GluN2B receptor in […] measured after 2 hrs by liquid scintillation counting method; format: tissue-based, Cortex
Cytochrome P450 1A2 = biological target: T1, Cytochrome P450 1A2 (Homo sapiens, UniProt P05177); assay: Inhibition of CYP1A2 in human liver microsomes using phenacetin as substrate measured after 15 mins by LC-MS/MS analysis; format: ADME
T1 sequence (P05177 whole entry): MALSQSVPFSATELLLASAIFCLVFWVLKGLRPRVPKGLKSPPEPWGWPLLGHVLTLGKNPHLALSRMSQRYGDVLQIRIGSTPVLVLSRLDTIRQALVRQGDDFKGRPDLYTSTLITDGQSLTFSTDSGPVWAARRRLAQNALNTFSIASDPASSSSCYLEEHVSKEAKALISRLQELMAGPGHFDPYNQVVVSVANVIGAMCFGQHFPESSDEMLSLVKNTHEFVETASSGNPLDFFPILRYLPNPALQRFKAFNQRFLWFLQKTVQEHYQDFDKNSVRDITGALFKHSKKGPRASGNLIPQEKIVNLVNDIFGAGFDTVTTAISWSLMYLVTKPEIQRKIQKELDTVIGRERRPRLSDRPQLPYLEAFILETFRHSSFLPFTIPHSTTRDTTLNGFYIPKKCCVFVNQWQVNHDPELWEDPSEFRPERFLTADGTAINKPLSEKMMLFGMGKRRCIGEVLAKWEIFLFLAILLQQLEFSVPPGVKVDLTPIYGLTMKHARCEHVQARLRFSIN
How it was run: (§1)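 Human liver microsomes incubated with isoform-specific probe substrates and the test compound at concentrations up to 20 µM. IC50 derived from inhibition of metabolite formation; mean of two independent experiments, with known specific inhibitors as positive controls.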

Cytochrome P450 2C9 = Cytochrome P450 2C9 (Homo sapiens, UniProt P11712); assay: Inhibition of CYP2C9 in human liver microsomes using tolbutamide as substrate measured after 15 mins by LC-MS/MS analysis; format: ADME; how it was run: as §1
Cytochrome P450 3A4 = Cytochrome P450 3A4 (Homo sapiens, UniProt P08684); assay: Time-dependent inhibition of CYP3A4 in human liver microsomes at 10 uM using nifedipine as substrate by LC-MS/MS analysis; format: ADME
How it was run: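 CYP3A4 time-dependent inhibition in human liver microsomes. The compound (0.4 to 10 μM) was tested with and without 30 min preincubation. IC50 was taken from percent activity remaining versus vehicle, averaged over two independent experiments. A >2-fold IC50 shift after preincubation was the threshold for time-dependent inhibition.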

[4] = Volume of distribution at steady state in dog at 0.1 mg/kg, iv by LC-MS/MS analysis; format: ADME, organism-based, Canis lupus familiaris; conditions: in vivo, read-out: Vdss
[5] = AUC (infinity) in Sprague-Dawley rat at 0.5 mg/kg, iv by LC-MS/MS analysis; format: ADME, organism-based; set-up: route intravenous, time infinity, dose 0.5 mg/kg; conditions: in vivo
How it was run: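 Rat PK with IV and PO dosing, n=3. The usual doses were 0.5 mg/kg IV and 2.5 mg/kg PO in 20% HP-β-CD. One compound was instead given at 0.1 mg/kg IV and 0.5 mg/kg PO.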

[6] = AUC (infinity) in monkey at 0.1 mg/kg, iv by LC-MS/MS analysis; format: ADME, organism-based, Macaca mulatta; set-up: time infinity, route intravenous, dose 0.1 mg/kg; conditions: rhesus monkey, in vivo
[7] = Clearance in monkey at 0.1 mg/kg, iv by LC-MS/MS analysis; format: ADME, organism-based, Macaca mulatta; conditions: rhesus monkey, in vivo
[8] = Volume of distribution at steady state in monkey at 0.1 mg/kg, iv by LC-MS/MS analysis; format: ADME, organism-based, Macaca mulatta; conditions: rhesus monkey, in vivo, read-out: Vdss
[9] = Half life in mouse at 2.5 mg/kg, po by LC-MS/MS analysis; format: ADME, organism-based; conditions: in vivo
[10] = Cmax in Sprague-Dawley rat at 125 mg/kg, po administered via gavage after 24 hrs using HPMC formulation by LC-MS/MS analysis; format: ADME, organism-based; set-up: route oral, time 24 hrs, dose 125 mg/kg; conditions: in vivo
How it was run: (§2)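 Single oral gavage dose to male Sprague Dawley rats, 3 per dose level. Vehicles were a standard suspension in 5% HPMC (125, 250, 500 or 1000 mg/kg) or a nanosuspension (API:polymer 4:1), with stock diluted in vehicle on the day of dosing (100, 250 or 500 mg/kg). Blood was sampled at time points from 0.5 to 24 h.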

[11] = Cmax in Sprague-Dawley rat at 500 mg/kg, po administered via gavage after 24 hrs using HPMC formulation by LC-MS/MS analysis; format: ADME, organism-based; set-up: route oral, time 24 hrs, dose 500 mg/kg; conditions: in vivo; how it was run: as §2
[12] = AUC (0 to 24 hrs) in Sprague-Dawley rat at 500 mg/kg, po administered via gavage after 24 hrs using HPMC formulation by LC-MS/MS analysis; format: ADME, organism-based; set-up: route oral, dose 500 mg/kg, time <=24; conditions: in vivo; how it was run: as §2
[13] = Cmax in Sprague-Dawley rat at 250 mg/kg, po administered via gavage after 24 hrs using nanosuspension formulation by LC-MS/MS analysis; format: ADME, organism-based; set-up: route oral, time 24 hrs, dose 250 mg/kg; conditions: in vivo; how it was run: as §2
[14] = (§3) Ratio of Cmax in Sprague-Dawley rat at 100 mg/kg, po administered via gavage after 24 hrs using nanosuspension formulation by LC-MS/MS analysis to EC70 for ex vivo receptor occupancy at GluN2B in po dosed Sprague-Dawley rat assessed as 3-[3H] 1-(azetidin-1-yl)-2-[6-(4-fluoro-3-methyl-phenyl)pyrrolo[3,2-b]pyridin-1-yl]-ethanone labelling; format: ADME, organism-based
[15] = as §3, with “250” for “100”; format: ADME, organism-based
[16] = Toxicity in Sprague-Dawley rat up to 500 mg/kg/day, po administered as nanosuspension measured for 14 days; format: organism-based; conditions: in vivo, 336 h, time 14 day
How it was run: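 Repeated daily oral dosing of a nanosuspension to rats for 14 days, with 500 mg/kg/day as the high dose. Clinical observations were recorded, and animals were moved to individual caging on Day 6.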

[17] = Protein binding in human plasma assessed as unbound fraction at 0.5 uM after 6 hrs by equilibrium dialysis method; format: ADME, cell-free

Chain of Cytochrome P450 3A4 (P08684 whole entry): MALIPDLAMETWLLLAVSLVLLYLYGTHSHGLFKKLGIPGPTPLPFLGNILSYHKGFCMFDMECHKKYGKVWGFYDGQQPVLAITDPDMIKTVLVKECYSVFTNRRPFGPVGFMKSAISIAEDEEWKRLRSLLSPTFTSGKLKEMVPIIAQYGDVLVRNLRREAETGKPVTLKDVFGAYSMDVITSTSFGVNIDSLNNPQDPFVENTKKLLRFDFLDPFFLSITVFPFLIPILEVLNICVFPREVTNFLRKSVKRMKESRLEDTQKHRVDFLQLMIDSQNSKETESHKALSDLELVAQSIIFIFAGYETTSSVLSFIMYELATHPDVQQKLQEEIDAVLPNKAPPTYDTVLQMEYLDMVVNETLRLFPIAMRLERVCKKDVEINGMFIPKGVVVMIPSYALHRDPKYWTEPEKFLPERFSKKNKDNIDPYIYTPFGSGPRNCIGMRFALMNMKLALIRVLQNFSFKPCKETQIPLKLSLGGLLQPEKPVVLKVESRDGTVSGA
Chain of Cytochrome P450 2C9 (P11712 whole entry): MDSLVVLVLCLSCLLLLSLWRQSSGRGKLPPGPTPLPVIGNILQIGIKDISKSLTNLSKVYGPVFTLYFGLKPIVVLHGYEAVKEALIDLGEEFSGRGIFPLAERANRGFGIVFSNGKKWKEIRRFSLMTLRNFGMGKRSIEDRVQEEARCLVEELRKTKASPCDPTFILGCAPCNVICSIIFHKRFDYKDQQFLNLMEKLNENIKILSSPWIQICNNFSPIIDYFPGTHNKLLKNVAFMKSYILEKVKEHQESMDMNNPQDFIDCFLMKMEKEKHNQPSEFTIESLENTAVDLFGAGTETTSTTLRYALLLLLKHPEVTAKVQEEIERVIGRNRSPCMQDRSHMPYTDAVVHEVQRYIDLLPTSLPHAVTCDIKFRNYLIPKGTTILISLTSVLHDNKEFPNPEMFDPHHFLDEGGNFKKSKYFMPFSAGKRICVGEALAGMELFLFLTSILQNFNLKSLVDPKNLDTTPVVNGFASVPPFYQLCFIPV

- solubility at 72 h [1]: < 4 µM
- concentration at 1 h [2]: 20.9 ng/mL
- Cp (Rattus norvegicus): 716 ng/mL
- Ki [3]: 15 nM
- IC50 (Cytochrome P450 1A2): > 50 µM
- IC50 (Cytochrome P450 2C9): > 50 µM
- TDI (Cytochrome P450 3A4): Not Active
- Vd [4]: 0.8 L/kg
- AUC(0-inf) [5]: 277 ng·h/mL
- AUC(0-inf) [6]: 190 ng·h/mL
- clearance [7]: 9 mL/min/kg
- Vd [8]: 0.8 L/kg
- half-life [9]: 144 min
- Cmax [10]: 4240 ng/mL
- Cmax [11]: 6140 ng/mL
- AUC(0-t) [12]: 22500 ng·h/mL
- Cmax [13]: 12500 ng/mL
- Ratio [14]: 13
- Ratio [15]: 17
- fraction unbound at 6 h, 0.5 µM [17]: 0.046
SMILES: Cn1c(=O)n(CC(=O)N2CCC2)c2cc(-c3ccc(C(F)(F)F)s3)cnc21
- Activity [16]: Non-Toxic
